The text below walks through data of PMC8753134 (Research and Practice in Thrombosis and Haemostasis, 2022).

Counter-ions that a name gives are not always drawn. Like-named read-outs stand apart in the source and are kept apart here. No end group written: not given here. Where only a bound is given, the exact number is not on record here.

Data set [1] has as its system FXIIa and PKa (contact activation-mediated BK formation). Briefly: Screening of serine protease inhibitors against artificial ex vivo BK formation. In kind it is biochemical, human. As to conditions: citrate plasma; for BK levels after 4.5 hours: 4.5 hours after sampling, n = 3. Put shortly: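 Fresh blood in citrate, with serine protease inhibitors present singly (e.g., 2 mM AEBSF), then combinations of the most promising; uninhibited plasma as reference. BK was quantified by in-house LC-MS/MS immediately (reference value) and up to 4.5 h after sampling, given as relative abundance. Samples were analysed directly without long-term storage.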

For data set [2] the following is noted: cited from earlier work.
Data set [3] is classed as in vitro ADME, human. As to conditions: spiked 1 ng/mL, 3 hours after sampling, absence of inhibitor, n = 3.

For the compound hexadimethrine bromide [HDMB], in data set [1] (tube prespiked with inhibitor, n = 3, LC-MS/MS), the “BK level as % of uninhibited plasma” value came to 0.4%.
For orientation: half-life means the time in which the quantity being followed falls by half. Take RPPGFSPFR [BK, Bradykinin]: the half-life in data set [2] is below 1 min.
For the compound `NCCCC[C@H](N)C(=O)N[C@@H](CCCN=C(N)N)C(=O)N1CCC[C@H]1C(=O)N1CCC[C@H]1C(=O)NCC(=O)N[C@@H](Cc1ccccc1)C(=O)N[C@@H](CO)C(=O)N1CCC[C@H]1C(=O)N[C@@H](Cc1ccccc1)C(=O)N[C@@H](CCCN=C(N)N)C(=O)O` [KBK, Kallidin], the “change of spiked plasma kinin level” value in data set [3] is given as −100%. The half-life in data set [2] is below 1 min.
As to `CC(=O)N[C@@H](CC(C)C)C(=O)N[C@@H](CC(C)C)C(=O)N[C@H](C=O)CCCNC(=N)N` [leupeptin, leupeptin hemisulfate], in data set [1], the “BK levels after 4.5 hours” value is “BK levels were increased”.
Still for that read-out and setting: the same measure for `N=C(N)c1ccc2cc(OC(=O)c3ccc(N=C(N)N)cc3)ccc2c1` [nafamostat, nafamostat mesylate]: “BK levels were increased”.
Regarding RPPGF [BK‐(1‐5), Bradykinin 1–5], the half-life entry in data set [2] (inactive metabolite) was “≈ 90 minutes”.
For RPPGFSP [BK‐(1‐7), Bradykinin 1–7], in data set [3], the “change of spiked plasma kinin level” value was −65.7%.
